Entries after “also recorded” stand apart in the source; their conditions may differ.
Experiments:
GAT-1-Synt1A complex = GAT-1-Synt1A complex (Mus musculus, UniProt P31648); assay type: in vivo; conditions: intranasally given days 5-11 after photothrombotic stroke; n = 5
In short: (§1)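 Dissected tissue was lysed on ice for 30 min in ice-cold RIPA buffer (50 mM Tris-HCl pH 7.4, 150 mM NaCl, 1 mM EDTA, 1% NP-40, 0.1% SDS, 0.5% deoxycholate, protease inhibitors). Lysates were spun at 12,000 ×g for 15 min at 4°C, and supernatant was precleared 1 h at 4°C with protein G magnetic beads before co-IP. Blots were probed with anti-GAT-1 (1:4000) and anti-syntaxin1A (1:4000).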

[1] = tested on: mice with photothrombotic stroke; assay: Motor function; assay type: in vivo, mouse
In short: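 Photothrombotic stroke was induced with rose bengal, holding body temperature at 37 ± 0.5°C. For grid walking, each mouse walked freely for 5 min on a wire grid 50 cm high. For the cylinder task, mice explored a clear cylinder (15 cm tall, 10 cm diameter) for 5 min, and only rears with both forelimbs clearly visible were timed. Tests ran 7 days before stroke and at set days after stroke.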

GAT-1 [2] = molecular target: GAT-1 (Mus musculus, UniProt P31648); assay: 3H-GABA uptake assay in cultured neurons; assay type: cell-based; conditions: 1 h drug preincubation; 10 nM 3H-GABA + 30 μM GABA, 37°C 1 h; n = 5
In short: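 Primary cortical neurons from E16 mice were grown on poly-L-ornithine in Neurobasal with 2% B27. Cells were rinsed twice in 37°C HBSS, equilibrated 10 min, then preincubated 1 h in drug-containing HBSS. Uptake was started with 3H-GABA (10 nM final) plus unlabeled GABA (30 μM final), 37°C for 1 h. It was stopped by three ice-cold HBSS washes, solubilised in 0.1 M NaOH, and read by scintillation counting plus BCA protein assay. Analysis used a two-tailed t test.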

GAT-1 [3] = assay: 3H-GABA uptake in HEK293 cells overexpressing GAT-1; assay type: cell-based; conditions: n = 5
In short: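 HEK293 cells were kept in MEM with 10% FBS and transduced with lentiviral GAT-1-EGFP. These GAT-1-overexpressing cells were incubated with peptide (100 nM), or with the mutant control peptide at the same concentration, before 3H-GABA uptake was measured.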

[4] = tested on: extracellular GABA ([GABA]o); assay: Extracellular GABA in peri-infarct cortex; assay type: in vivo, mouse; conditions: intranasal administration; Figure S6A; n = 5
In short: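 A CMA7 microdialysis probe was placed in peri-infarct cortex (AP 0, ML −0.65, DV −1.5 mm from bregma). It was perfused at 1 μL/min with bicarbonate-buffered saline containing 10 mM glucose. Dialysate was collected in 20-min fractions over 2 h, and the second fraction was analysed. GABA was measured by ELISA (activator, 37°C for 15 min in the dark, stop solution, A450).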

[5] = tested on: layer 5 peri-infarct pyramidal neurons; assay: Whole-cell recordings in acute brain slices from treated mice; assay type: in vivo, mouse; conditions: intranasal administration
[6] = tested on: pyramidal neurons in the peri-infarct cortex; assay: Fiber photometry of GCaMP6s Ca2+ signal; assay type: in vivo, mouse; conditions: intranasal administration; Figures S6F, S6G
In short: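 AAV-CaMKII-GCaMP6s was injected into the peri-infarct cortex (AP 0, ML −2.0, DV −1.3 mm from bregma). An optical fibre (230 μm OD, 0.37 NA) was implanted at the same site. GCaMP6s fluorescence was excited with a 488 nm LED at 20 μW at the fibre tip and recorded by fibre photometry.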

rats subjected to tMCAO [7] = assay: Sensorimotor function after tMCAO; assay type: in vivo; conditions: rat tMCAO, intranasal days 5-11 after stroke
In short: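 For grid walking, rats walked 5 min on a wire grid 60 cm high. For the cylinder task, rats explored a cylinder (30 cm tall, 20 cm diameter) for 5 min. For sticky tape, rats were handled 30 min/day for 3 days first. Ratio of interest = seconds attending to stimulus/30, averaging the best two trials. Sticky-tape ratio = left forepaw ratio/right forepaw ratio.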

rats subjected to tMCAO [8] = assay: Morris water maze after tMCAO; assay type: in vivo; conditions: rat tMCAO, intranasal days 5-11
In short: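 Rats were habituated to the maze (180 cm diameter, opacified water, drained daily) 1 day beforehand. In learning trials, rats swam up to 60 s to reach a hidden platform 1.2 cm below the surface. A probe trial without the platform ran 24 h after the last learning trial. Swimming was recorded by overhead video tracking.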

[9] = Concentration of ZLQ-3-1 in brain tissue; assay type: in vivo, rat; conditions: intranasal delivery; brain homogenate, LC-MS/MS
In short: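 Brain tissue was quantified by LC-MS/MS with verapamil run alongside. The test compound eluted at 1.45 min and verapamil at 1.65 min.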

GAT-1-Synt1A interaction = GAT-1-Synt1A interaction (Rattus norvegicus, UniProt P23978); assay: Co-IP of Synt1A-GAT-1 complexes after tMCAO; assay type: in vivo; conditions: intranasally given days 5-11 after stroke
In short: as §1

[10] = tested on: extracellular GABA ([GABA]o); assay: Extracellular GABA after tMCAO; assay type: in vivo, rat; conditions: intranasal delivery; Figure 6F; n = 5
infarct volume = assay: Infarct volume; assay type: in vivo; conditions: Nissl staining 12 days after stroke; n = 8
In short: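 Coronal 40 μm vibratome sections were stained in Nissl solution at 40°C for 10 min. Infarct size was measured on microscope images.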

mice [11] = assay: Open field test; assay type: in vivo, mouse; conditions: 5 min; n = 14
mice [12] = assay: Conditioned place preference; assay type: in vivo, mouse; conditions: n = 10
In short: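 During pretest and test, mice had free access to both chambers for 15 min. Vehicle-group mice received vehicle injections morning and afternoon; all other steps matched the compound group. Apparatus was cleaned with 75% alcohol after each pretest, training and test session.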

[13] = 5 mg/kg intranasally days 5-11 after stroke, test day 12

In the case of “Glucose-D-Arg-Dmt-Cha-D-Lys-D-Arg-NH2 [ZLQ-3-1]”, the “stroke-induced GAT-1-Synt1A interaction, intranasal dosing” value (GAT-1-Synt1A complex) is reported as “reversed stroke-induced GAT-1-Synt1A interaction”, the “impairment of motor functions, intranasal 5 mg/kg” value [1, 13] is reported as “attenuated the impairment of motor functions” and the “motor functional recovery of ZLQ-3-1-treated versus ZLQ-3-treated mice” value [1, 13] is reported as “better motor functional recovery than ZLQ-3-treated mice”. The “impairment of motor functions, intraperitoneal dosing” value ([1]; 2.5, 5, 10, or 20 mg/kg i.p. days 5-11 after stroke, test day 12) was “attenuated the impairment of motor functions dose dependently”, the “long-term motor functional recovery, WT mice” value ([1]; intranasal treatment days 5-11 after stroke, Figure S5K) was “long-lasting motor functional recovery effects” and the “3H-GABA uptake in cultured neurons” value (GAT-1 [2]) was “significantly increased ^3H-GABA uptake”. For the same substance, the “reuptake of GABA by GAT-1, HEK293 cells overexpressing GAT-1” value (GAT-1 [3]) was “did not directly affect the reuptake of GABA by GAT-1”, the “stroke-induced increase in extracellular GABA” value [4] was “reversed stroke-induced increases in extracellular GABA” and the “stroke-induced increase in tonic inhibition” value ([5]; Figures S6B, S6C) was “reversed stroke-induced increases”. The “inhibitory synaptic transmission (sIPSC)” value ([5]; Figures S6D, S6E) was “increased inhibitory synaptic transmission”, the “stroke-induced decline in cortical excitability, WT mice” value [6] was “prevented stroke-induced decline in cortical excitability” and the “foot faults in the grid-walking task” value (rats subjected to tMCAO [7]) was “decreased foot faults”. For the same substance, the “forelimb sticky-tape ratio in modified sticky-tape test” value (rats subjected to tMCAO [7]) was “increased forelimb sticky-tape ratio”, the “forelimb symmetry index in the cylinder task” value (rats subjected to tMCAO [7]) was “decreased” and the “somatosensory and motor functions” value (rats subjected to tMCAO [7]; tests days 4, 12, 19, 26) was “significantly improved somatosensory and motor functions”. The swimming speed (rats subjected to tMCAO [8]) was “did not affect swimming speed”, the “target entries in the probe test” value (rats subjected to tMCAO [8]) was “increased target entries” and the “time spent in target quadrant in the probe test” value (rats subjected to tMCAO [8]) was “increased”. The “latency (time to reach the platform)” value (rats subjected to tMCAO [8]; training trials) was “significantly decreased latency”, the “brain exposure of ZLQ-3-1 (time course of concentrations in brain tissue)” value [9] was “rapid and long-lasting brain exposure; also recorded: high brain exposure” and the “stroke-induced GAT-1-Synt1A interaction in the hippocampus” value (GAT-1-Synt1A interaction) was “reversed stroke-induced GAT-1-Synt1A interaction”. The “stroke-induced GAT-1-Synt1A interaction in the peri-infarct cortex” value (GAT-1-Synt1A interaction) was “reversed stroke-induced GAT-1-Synt1A interaction”, the “stroke-induced increase in [GABA]o in the peri-infarct cortex” value [10] was “reversed” and the infarct volume (infarct volume) was “did not change infarct volume”. For the same substance, the “locomotor activity (open field test: total distance, velocity)” value (mice [11]) was “did not affect locomotor activity” and the conditioned place preference (mice [12]) was “did not affect”.

Reference: PMC11604526 (Cell Reports Medicine, 2024)
